ChEMBL document CHEMBL1145465, “PhoU is a persistence switch involved in persister formation and tolerance to multiple antibiotics and stresses in Escherichia coli” (2007)

Columns and labels:
Type in all cases: functional
[1] = system: Escherichia coli; experiment: Antibacterial activity against Escherichia coli K12 mutant JHU313 at 100 ug/ml after 48 hrs by disc diffusion method
Summary of the method: (§1)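 Kirby-Bauer disc assay: log-phase LB culture was spread on LB agar for confluent growth. 7-mm nitrocellulose discs were soaked in antibiotic at the listed concentration and placed on the agar. After 48 h at 37°C, the diameter of the inhibition zone was measured in mm.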

[2] = system: Escherichia coli; experiment: Antibacterial activity against Escherichia coli K12 PhoU wild type W3110 at 6 ug/ml after 48 hrs by disc diffusion method
Summary of the method: (§2)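 Kirby-Bauer disc assay. Log-phase LB culture (10⁸ bacteria) was spread for confluent growth on LB agar. 7 mm nitrocellulose discs soaked in antibiotic at the listed concentrations were laid on the agar. Inhibition zone diameter (mm) was measured after 48 h at 37°C.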

[3] = system: Escherichia coli; experiment: Antibacterial activity against Escherichia coli K12 PhoU wild type W3110 assessed as cell count in log phase at 100 ug/ml after 1 week
Summary of the method: (§3)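 Log-phase or stationary-phase cultures exposed to ampicillin 100 μg/ml in MOPS minimal medium (pH 5.0) at 37°C without shaking, for 5 h up to 10 days. Aliquots were taken at each time point, washed in saline and plated on LB plates for viable CFU/ml.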

[4] = system: Escherichia coli; experiment: Antibacterial activity against Escherichia coli K12 containing deletion deltaphoB mutant assessed as cell count in log phase at 100 ug/ml after 5 hrs
Summary of the method: (§4)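 Deletion mutants were made by the Datsenko–Wanner method. Log-phase or stationary-phase cultures were exposed to ampicillin at 100 μg/ml. CFU/ml was determined at the start and after 5, 24 and 72 h of exposure.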

[5] = system: Escherichia coli; experiment: Antibacterial activity against Escherichia coli K12 mutant JHU313 containing plasmid vector at 6 ug/ml after 48 hrs by disc diffusion method
Summary of the method: (§5)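 Kirby-Bauer paper-disc assay: log-phase E. coli (10⁸ bacteria) grown in LB broth, spread on LB agar for confluent growth; 7 mm nitrocellulose discs soaked with antibiotic solution at the listed concentration (μg/ml) placed on surface; incubated 37°C for 48 h; diameter of growth-inhibition zone measured in mm. Strain is the phoU transposon mutant transformed by electroporation with empty vector control.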

[6] = system: Escherichia coli; experiment: Antibacterial activity against Escherichia coli K12 containing deletion deltaphoBR mutant assessed as cell count in log phase at 100 ug/ml after 24 hrs; summary of the method: as §4
[7] = system: Escherichia coli; experiment: Antibacterial activity against Escherichia coli K12 containing deletion deltaphoBR mutant assessed as cell count in stationary phase at 100 ug/ml after 24 hrs; summary of the method: as §4
[8] = system: Escherichia coli; experiment: Antibacterial activity against Escherichia coli K12 containing deletion deltahipA mutant assessed as cell count in log phase at 100 ug/ml after 24 hrs; summary of the method: as §4
[9] = system: Escherichia coli; experiment: Antibacterial activity against Escherichia coli K12 PhoU wild type W3110 assessed as cell count in log phase at 100 ug/ml after 1 day; summary of the method: as §3
[10] = system: Escherichia coli; experiment: Antibacterial activity against Escherichia coli K12 containing deletion deltahipA mutant assessed as cell count in stationary phase at 100 ug/ml after 5 hrs; summary of the method: as §4
[11] = system: Escherichia coli; experiment: Antibacterial activity against Escherichia coli K12 containing deletion deltaphoU mutant assessed as cell count in log phase at 100 ug/ml after 5 hrs
Summary of the method: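 Wild-type W3110-derived deletion mutants were made by the Datsenko–Wanner method. Log-phase or stationary-phase cultures were exposed to ampicillin 100 μg/ml in MOPS minimal medium at pH 5.0, at 37°C without shaking. Aliquots were taken at set times, washed in saline and plated on LB for viable CFU/ml.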

[12] = system: Escherichia coli; experiment: Antibacterial activity against Escherichia coli K12 PhoU wild type W3110 assessed as cell count in stationary phase at 100 ug/ml after 10 days; summary of the method: as §3
[13] = system: Escherichia coli; experiment: Antibacterial activity against Escherichia coli K12 mutant JHU313 containing plasmid PhoU at 100 ug/ml after 48 hrs by disc diffusion method; summary of the method: as §1
[14] = system: Escherichia coli; experiment: Antibacterial activity against Escherichia coli K12 PhoU wild type W3110 assessed as cell count in log phase at 100 ug/ml after 3 days; summary of the method: as §3
[15] = system: Escherichia coli; experiment: Antibacterial activity against Escherichia coli K12 containing deletion deltaphoBR mutant assessed as cell count in log phase at 100 ug/ml after 5 hrs; summary of the method: as §4
[16] = system: Escherichia coli; experiment: Antibacterial activity against Escherichia coli K12 containing deletion deltaphoU mutant assessed as cell count in log phase at 3 ug/ml after 10 days
Summary of the method: (§6)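 Log-phase or stationary-phase cultures of the ΔphoU deletion mutant (Datsenko–Wanner construction) were exposed to norfloxacin 3 μg/ml in MOPS minimal medium, pH 5.0, at 37°C without shaking, for up to 10 days. Sampled aliquots were washed in saline and plated on LB agar for CFU/ml.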

[17] = system: Escherichia coli; experiment: Antibacterial activity against Escherichia coli K12 PhoU wild type W3110 at 0.1 ug/ml after 48 hrs by disc diffusion method; summary of the method: as §2
[18] = system: Escherichia coli; experiment: Antibacterial activity against Escherichia coli K12 PhoU wild type W3110 assessed as cell count in log phase at 3 ug/ml after 5 days
Summary of the method: (§7)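 Log-phase or stationary-phase cultures were exposed to ampicillin (100 μg/ml) or norfloxacin (3 μg/ml) in MOPS minimal medium, pH 5.0, at 37°C without shaking, for 5 h to 10 days. Aliquots were saline-washed and plated on LB for CFU/ml.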

[19] = system: Escherichia coli; experiment: Antibacterial activity against Escherichia coli K12 PhoU wild type W3110 assessed as cell count in stationary phase at 3 ug/ml after 1 day; summary of the method: as §7
[20] = system: Escherichia coli; experiment: Antibacterial activity against Escherichia coli K12 PhoU wild type W3110 assessed as cell count in stationary phase at 3 ug/ml after 3 days; summary of the method: as §7
[21] = system: Escherichia coli; experiment: Antibacterial activity against Escherichia coli K12 containing deletion deltaphoU mutant assessed as cell count in stationary phase at 3 ug/ml after 5 days; summary of the method: as §6
[22] = system: Escherichia coli; experiment: Antibacterial activity against Escherichia coli K12 containing PhoU mutant assessed as cell count in log phase at 3 ug/ml after 1 day; summary of the method: as §7
[23] = system: Escherichia coli; experiment: Antibacterial activity against Escherichia coli K12 containing PhoU mutant assessed as cell count in log phase at 3 ug/ml after 1 week; summary of the method: as §7
[24] = system: Escherichia coli; experiment: Antibacterial activity against Escherichia coli K12 PhoU wild type W3110 at 2 ug/ml after 48 hrs by disc diffusion method; summary of the method: as §2
[25] = system: Escherichia coli; experiment: Antibacterial activity against Escherichia coli K12 PhoU wild type W3110 assessed as cell count in log phase at 3 ug/ml after 3 days; summary of the method: as §7
[26] = system: Escherichia coli; experiment: Antibacterial activity against Escherichia coli K12 mutant JHU313 containing plasmid vector at 4 ug/ml after 48 hrs by disc diffusion method; summary of the method: as §5
[27] = system: Escherichia coli; experiment: Antibacterial activity against Escherichia coli K12 PhoU wild type W3110 assessed as cell count in log phase at 3 ug/ml after 1 week; summary of the method: as §7
[28] = system: Escherichia coli; experiment: Antibacterial activity against Escherichia coli K12 containing deletion deltaphoU mutant assessed as cell count in log phase at 3 ug/ml after 5 hrs; summary of the method: as §6
[29] = system: Escherichia coli; experiment: Antibacterial activity against Escherichia coli K12 containing deletion deltaphoU mutant assessed as cell count in stationary phase at 3 ug/ml after 5 hrs; summary of the method: as §6

CC1(C)S[C@@H]2[C@H](NC(=O)[C@H](N)c3ccccc3)C(=O)N2[C@H]1C(=O)O [AMPICILLIN]
inhibition zone (IZ) [1]: 40 mm
inhibition zone (IZ) [2]: 25 mm
CFU [3]: 0 mL⁻¹
CFU [4]: 6 10^3/ml
inhibition zone (IZ) [5]: 34 mm
CFU [6]: 2 10^3/ml
CFU [7]: 1.7 10^9/ml
CFU [8]: 1 10^3/ml
CFU [9]: 10 mL⁻¹
CFU [10]: 6 10^9/ml
CFU [11]: 1 10^2/ml
CFU [12]: 2 10^5/ml
inhibition zone (IZ) [13]: 40 mm
CFU [14]: 0 mL⁻¹
CFU [15]: 7 10^3/ml

CCn1cc(C(=O)O)c(=O)c2cc(F)c(N3CCNCC3)cc21 [NORFLOXACIN]
CFU [16]: 0 mL⁻¹
inhibition zone (IZ) [17]: 24 mm
CFU [18]: 7 10^2/ml
CFU [19]: 4 10^9/ml
CFU [20]: 1 10^8/ml
CFU [21]: 0 mL⁻¹
CFU [22]: 4 10^5/ml
CFU [23]: 0 mL⁻¹
inhibition zone (IZ) [24]: 30 mm
CFU [25]: 5 10^4/ml
inhibition zone (IZ) [26]: 44 mm
CFU [27]: 0 mL⁻¹
CFU [28]: 5 10^7/ml
CFU [29]: 6 10^8/ml
